Assay results pooled from the literature.
Compare with care: the assays were run in different laboratories.
Sample: Caco-2

Compound	concentration	time	pH	Papp A→B
O=c1cc(-c2ccc(O)c(O)c2)oc2cc(O)cc(O)c12	100 µg/mL	2 h		7.1 ×10⁻⁶ cm/s
CC(C)NCC(O)COc1cccc2ccccc12 (stereo not shown)	5 µM	2 h		12.6 ×10⁻⁶ cm/s
O=C(O)[C@H]1O[C@@H](Oc2cc3oc(-c4ccccc4)cc(=O)c3c(O)c2O)[C@H](O)[C@@H](O)[C@@H]1O	100 µg/mL	2 h		10.8 ×10⁻⁶ cm/s
O=c1c(O[C@@H]2O[C@H](CO)[C@H](O)[C@H](O)[C@H]2O)c(-c2ccc(O)c(O)c2)oc2cc(O)cc(O)c12	100 µg/mL			0.383 ×10⁻⁶ cm/s
CCONC(=O)N1CCC[C@H](C(=O)NCc2nc(-c3ccc(C#N)cc3)cs2)C1			pH 7.4	6.5 ×10⁻⁶ cm/s
O=c1c2cc(Cl)ncc2[nH]c(=S)n1Cc1cccnc1	10 µM	90 min	pH 7.4	34.6 ×10⁻⁶ cm/s
N=C(N)NCCCNC(=O)[C@@H]1CCCCN1C(=O)[C@@H](CC1CCCCC1)NCC(=O)O	5 µM	2 h		0.05 ×10⁻⁶ cm/s
O=c1cc(-c2ccc(O)cc2)oc2c([C@@H]3O[C@H](CO)[C@@H](O)[C@H](O)[C@H]3O)c(O)cc(O)c12	50 µg/mL			0.254 ×10⁻⁶ cm/s
N#Cc1ccc(C[C@H](Nc2nnc(-c3ccc(F)cc3)o2)C(=O)N2CCc3ccccc32)cc1	100 µM	2 h		62.9 ×10⁻⁶ cm/s
C[C@@H]1O[C@@H](OC[C@H]2O[C@@H](Oc3c(-c4ccc(O)c(O)c4)oc4cc(O)cc(O)c4c3=O)[C@H](O)[C@@H](O)[C@@H]2O)[C@H](O)[C@H](O)[C@H]1O	100 µg/mL			0.304 ×10⁻⁶ cm/s
O=C(NCc1nc(-c2ccc(C(F)(F)F)cc2)cs1)[C@H]1CCCN(C(=O)COCCN2CCCCC2)C1			pH 7.4	3.9 ×10⁻⁶ cm/s
Cc1ccc2[nH]c(=S)n(Cc3cccnc3)c(=O)c2c1	10 µM	90 min	pH 7.4	35.4 ×10⁻⁶ cm/s
C[C@@H]1O[C@@H](OC[C@H]2O[C@@H](Oc3c(-c4ccc(OCCO)c(OCCO)c4)oc4cc(OCCO)cc(O)c4c3=O)[C@H](O)[C@@H](O)[C@@H]2O)[C@H](O)[C@H](O)[C@H]1O	100 µg/mL	2 h		6.15 ×10⁻⁶ cm/s
N[C@@H](COCC(=O)N1CCC[C@H](C(=O)NCc2nc(-c3ccc(C(F)(F)F)cc3)cs2)C1)c1ccccc1			pH 7.4	8.5 ×10⁻⁶ cm/s
CCN1CCCC1CNC(=O)c1cc(S(N)(=O)=O)ccc1OC (stereo not shown)	5 µM	2 h		0.16 ×10⁻⁶ cm/s
CC[C@]1(O)C[C@@H]2CN(CCc3c([nH]c4ccccc34)[C@@](C(=O)OC)(c3cc4c(cc3OC)N(C)[C@H]3[C@@](O)(C(=O)OC)[C@H](OC(C)=O)[C@]5(CC)C=CCN6CC[C@]43[C@@H]65)C2)C1	10 µM	2 h		1.69 ×10⁻⁶ cm/s
N#C[C@@]1(c2ccc3c(N)ncnn23)O[C@H](CO)[C@@H](O)[C@H]1O	10 µM	2 h		3.8 ×10⁻⁶ cm/s
COc1ccc(CCC(=O)c2c(O)cc(O[C@@H]3O[C@H](CO)[C@@H](O)[C@H](O)[C@H]3O[C@@H]3O[C@@H](C)[C@H](O)[C@@H](O)[C@H]3O)cc2O)cc1O	100 µg/mL	2 h		17 ×10⁻⁶ cm/s
C[C@H]1O[C@@H](O[C@H]2[C@@H](O)C[C@H](O[C@H]3[C@@H](O)C[C@H](O[C@H]4CC[C@@]5(C)[C@H](CC[C@@H]6[C@@H]5C[C@@H](O)[C@]5(C)[C@@H](C7=CC(=O)OC7)CC[C@]65O)C4)O[C@@H]3C)O[C@@H]2C)C[C@H](O)[C@@H]1O	10 µM	2 h		0.48 ×10⁻⁶ cm/s
